Molecules are shown by their SMILES. Activity calls are given as the source filed them. The rule behind the calls is not given here.

Data set [1] has as its target Mitogen-activated protein kinase 1 (Homo sapiens, UniProt P28482). Nature of the data set: Inhibition of ERK2 phosphorylation in bFGF-stimulated serum-starved human HUVEC cells by immunoblotting analysis. The format is cell-based.
Another data set concerns the target Ephrin type-B receptor 2 (Homo sapiens, UniProt P29323). Nature of the data set: Inhibition of EphB2 (unknown origin) in presence of ATP. The method, boiled down: (§1)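 Cell-free kinase assay using recombinant tyrosine kinases with 1 μmol/L ATP, run in quadruplicate. IC50 values determined.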
The target in data set [2] is T1, Mitogen-activated protein kinase 3 (Homo sapiens, UniProt P27361). As to the kind of experiment: Inhibition of ERK1 phosphorylation in EGF-stimulated serum-starved human HUVEC cells by immunoblotting analysis. The format is cell-based. For orientation: In western blotting, separated proteins are transferred to a membrane and probed.
Another data set relates to LoVo. As to the kind of experiment: Antitumor activity against human LoVo cells xenografted in gamma-irradiation induced RH-rnu/rnu athymic rat assessed as tumor growth inhibition at 0.2 mg/kg, po administered once daily for 2 weeks and measured on day 14 relative to control. The format is functional. The note with it: light or radiation study, 336 h, read-out: TGI. In outline:
(§2)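 Rats were γ-irradiated with 7 Gy whole body, and 24 h later received s.c. tumor cells. Fragments (20-30 mg) from ~1,500 mm3 tumors were then implanted s.c. into irradiated athymic rats. Oral dosing at 0.2 or 1 mg/kg or vehicle ran once daily for 2 weeks from day 0. Tumors were measured with calipers twice weekly (length×width²×0.5). TGI% was taken versus vehicle on day 14 (BxPC-3: day 13), with an unpaired t test on RTV.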
On the technique in general: In xenograft studies the graft and the host belong to different species.

The subject of the next data set is A549. Nature of the data set: Antitumor activity against human A549 cells xenografted in F344/N Jcl-rnu athymic rat assessed as tumor regression at 0.2 mg/kg, po relative to control.
Data set [3] in a line: Apparent oral clearance in F344/N JcL-rnu athymic rat at 0.2 mg/kg, po measured upto 72 hrs by HPLC-MS/MS analysis. The class given is ADME, organism-based. The settings on record: in vivo. The method, boiled down:
(§3)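 Female F344/N JcL-rnu rats, four per group, single p.o. dose suspended in 0.5% methyl cellulose. Tail-vein blood sampled at set times to 72 h. Serum spiked with internal standard, deproteinated with acetonitrile, analysed by HPLC-MS/MS. Parameters derived by noncompartmental analysis.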

Data set [4] relates to HUVEC. Nature of the data set: Antiproliferative activity against bFGF-induced human HUVEC cells assessed as cell viability incubated for 72 hrs by WST-1 assay. A general note: Formazan colour is commonly taken as a measure of viable cells.
The target of data set [5] is Receptor tyrosine-protein kinase erbB-4 (Homo sapiens, UniProt Q15303). As to the kind of experiment: Inhibition of ErbB4 (unknown origin) in presence of ATP.
The test system of a further data set is MDA-MB-231. Nature of the data set: Antitumor activity against human MDA-MB-231 cells xenografted in gamma-irradiation induced RH-rnu/rnu athymic rat assessed as relative tumor volume at 1 mg/kg, po administered once daily for 2 weeks and measured on day 7. The format is functional. In outline:
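Tumor fragments were grown in γ-irradiated (7 Gy) athymic rats, followed by once-daily oral dosing at 1 mg/kg for 2 weeks. Tumor volume was measured with calipers as length×width²×0.5. Relative tumor volume was calculated as volume on day x divided by volume on day 0.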

Data set [6] deals with T1, Mitogen-activated protein kinase 3. As to the kind of experiment: Inhibition of ERK1 phosphorylation in VEGF-stimulated serum-starved human HUVEC cells by immunoblotting analysis. The class given is cell-based. The method, boiled down: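 HUVECs serum-starved, treated with inhibitor (DMSO stock diluted in medium), then stimulated with VEGF. Lysates run on SDS-PAGE and immunoblotted with anti-phospho-p44/42 MAPK antibody. Four independent experiments.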

Another data set has as its system BXPC-3. As to the kind of experiment: Antitumor activity against human BXPC-3 cells xenografted in gamma-irradiation induced RH-rnu/rnu athymic rat assessed as tumor growth inhibition at 0.2 mg/kg, po administered once daily for 2 weeks and measured on day 13 relative to control. The class given is functional. The settings on record: BXPC-3, light or radiation study, 336 h, read-out: TGI. In outline:
as §2

The next data set relates to Calu-6. As to the kind of experiment: Antitumor activity against human Calu-6 cells xenografted in RH-rnu/rnu athymic rat assessed as tumor growth inhibition at 1.0 mg/kg, po administered once daily for 2 to 21 days by DCE-MRI analysis. The note with it: time 2-21 day.
A short description of data set [7]: Apparent oral volume of distribution in F344/N JcL-rnu athymic rat at 5 mg/kg, po measured upto 72 hrs by HPLC-MS/MS analysis. The class given is ADME, organism-based. The note with it: in vivo. The method, boiled down:
as §3

Another data set addresses Focal adhesion kinase 1 (Homo sapiens, UniProt Q05397). Nature of the data set: Inhibition of Fak (unknown origin) in presence of ATP. In outline: as §1
In data set [8] the target is Platelet-derived growth factor receptor beta (Homo sapiens, UniProt P09619). As to the kind of experiment: Inhibition of PDGFR-beta (unknown origin) in presence of ATP.
Another data set concerns NCI-H460. As to the kind of experiment: Antitumor activity against human NCI-H460 cells xenografted in gamma-irradiation induced RH-rnu/rnu athymic rat assessed as tumor growth inhibition at 0.2 mg/kg, po administered once daily for 2 weeks and measured on day 14 relative to control. The settings on record: NCI-H460, light or radiation study, 336 h, read-out: TGI. The class given is functional. The method, boiled down: as §2

In a further data set the test system is PC-3. As to the kind of experiment: Antitumor activity against human PC-3 cells xenografted in gamma-irradiation induced RH-rnu/rnu athymic rat assessed as tumor growth inhibition at 0.2 mg/kg, po administered once daily for 2 weeks and measured on day 14 relative to control. The format is functional. The note with it: PC-3, light or radiation study, 336 h, read-out: TGI.

The next data set has as its system SK-HEP1. As to the kind of experiment: Antitumor activity against human SK-HEP1 cells xenografted in gamma-irradiation induced RH-rnu/rnu athymic rat assessed as tumor growth inhibition at 0.2 mg/kg, po administered once daily for 2 weeks and measured on day 14 relative to control. The class given is functional. The note with it: SK-HEP1, light or radiation study, 336 h, read-out: TGI.

Data set [9] is described as follows: Cmax in F344/N JcL-rnu athymic rat at 1 mg/kg, po measured upto 72 hrs by HPLC-MS/MS analysis. The format is ADME, organism-based. The settings on record: in vivo. In outline:
as §3

In data set [10] the test system is HUVEC. As to the kind of experiment: Inhibition of cell migration in VEGF-induced serum-starved human HUVEC cells at >= 10 nmol/L incubated for 22 hrs by calcein AM staining based fluorescence plate reader analysis. The class given is functional. The method, boiled down: (§4)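 HUVECs starved 5 h in EBM-2 with 0.1% BSA, placed in upper chamber of microchamber plate; lower chamber held 10 ng/mL VEGF, 0.1% FBS, 0.1% BSA. Compound in both chambers. After 22 h, migrated cells stained with 4 μg/mL calcein AM, read at 485/530 nm; 100%/0% set with/without VEGF in 0.1% DMSO; n = 10.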

Data set [11] deals with HUVEC. Nature of the data set: Inhibition of cell migration in VEGF-induced serum-starved human HUVEC cells at 1 nmol/L incubated for 22 hrs by calcein AM staining based fluorescence plate reader analysis relative to control. The class given is functional. The method, boiled down: as §4
The test system of another data set is CAKI-1. As to the kind of experiment: Antitumor activity against human CAKI-1 cells xenografted in gamma-irradiation induced RH-rnu/rnu athymic rat assessed as tumor growth inhibition at 1.0 mg/kg, po administered once daily for 2 weeks and measured on day 14 relative to control. The class given is functional. The settings on record: CAKI-1, light or radiation study, 336 h, read-out: TGI. In outline: as §2

The test system of the next data set is ZR-75-1. As to the kind of experiment: Antitumor activity against human ZR-75-1 cells xenografted in gamma-irradiation induced RH-rnu/rnu athymic rat assessed as tumor growth inhibition at 0.2 mg/kg, po administered once daily for 2 weeks and measured on day 14 relative to control. The format is functional. The settings on record: ZR-75-1, light or radiation study, 336 h, read-out: TGI.

T1 sequence (P27361 whole entry): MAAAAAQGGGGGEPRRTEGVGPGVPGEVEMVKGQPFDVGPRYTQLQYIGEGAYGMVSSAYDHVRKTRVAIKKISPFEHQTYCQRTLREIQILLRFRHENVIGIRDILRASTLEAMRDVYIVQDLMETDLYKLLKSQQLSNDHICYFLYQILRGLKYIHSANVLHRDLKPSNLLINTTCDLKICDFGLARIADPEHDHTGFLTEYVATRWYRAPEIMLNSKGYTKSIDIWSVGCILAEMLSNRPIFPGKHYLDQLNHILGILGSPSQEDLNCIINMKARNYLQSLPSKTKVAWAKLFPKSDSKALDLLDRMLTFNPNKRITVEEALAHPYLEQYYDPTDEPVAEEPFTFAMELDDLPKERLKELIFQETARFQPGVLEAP
Sequence of Receptor tyrosine-protein kinase erbB-4 (Q15303 whole entry): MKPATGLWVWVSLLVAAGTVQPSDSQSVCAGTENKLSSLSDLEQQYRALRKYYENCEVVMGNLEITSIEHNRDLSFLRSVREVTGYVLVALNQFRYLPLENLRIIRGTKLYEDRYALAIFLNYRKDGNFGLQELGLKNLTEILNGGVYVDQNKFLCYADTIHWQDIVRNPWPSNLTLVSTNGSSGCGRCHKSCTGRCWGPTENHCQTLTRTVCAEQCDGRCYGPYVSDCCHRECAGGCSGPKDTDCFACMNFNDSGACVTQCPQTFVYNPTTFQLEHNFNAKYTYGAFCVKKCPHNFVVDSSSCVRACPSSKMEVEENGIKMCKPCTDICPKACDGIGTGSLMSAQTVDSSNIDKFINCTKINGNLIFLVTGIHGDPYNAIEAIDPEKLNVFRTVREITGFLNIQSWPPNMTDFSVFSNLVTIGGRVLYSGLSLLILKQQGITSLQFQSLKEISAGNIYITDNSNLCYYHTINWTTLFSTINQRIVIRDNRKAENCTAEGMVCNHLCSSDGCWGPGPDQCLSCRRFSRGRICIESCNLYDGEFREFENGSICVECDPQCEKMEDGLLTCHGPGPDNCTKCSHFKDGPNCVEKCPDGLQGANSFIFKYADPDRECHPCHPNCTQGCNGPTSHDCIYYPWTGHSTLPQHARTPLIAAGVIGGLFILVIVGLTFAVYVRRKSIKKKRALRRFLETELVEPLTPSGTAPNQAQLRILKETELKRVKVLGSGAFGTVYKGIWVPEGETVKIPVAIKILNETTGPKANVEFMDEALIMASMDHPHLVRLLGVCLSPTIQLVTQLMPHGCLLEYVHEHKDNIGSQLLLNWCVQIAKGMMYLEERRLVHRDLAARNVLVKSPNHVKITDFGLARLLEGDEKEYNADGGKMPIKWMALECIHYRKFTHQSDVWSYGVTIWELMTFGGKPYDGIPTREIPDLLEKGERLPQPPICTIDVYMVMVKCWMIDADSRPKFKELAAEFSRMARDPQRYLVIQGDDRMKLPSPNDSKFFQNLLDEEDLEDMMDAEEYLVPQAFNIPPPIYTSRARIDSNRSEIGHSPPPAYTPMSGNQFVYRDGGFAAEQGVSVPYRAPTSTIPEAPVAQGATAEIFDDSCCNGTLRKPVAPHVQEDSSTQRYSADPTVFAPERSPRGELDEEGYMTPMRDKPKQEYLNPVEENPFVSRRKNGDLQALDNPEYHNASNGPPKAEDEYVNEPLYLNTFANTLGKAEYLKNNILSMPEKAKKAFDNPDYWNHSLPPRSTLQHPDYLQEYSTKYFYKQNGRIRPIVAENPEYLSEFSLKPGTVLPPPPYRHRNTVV
Sequence of Focal adhesion kinase 1 (Q05397 whole entry): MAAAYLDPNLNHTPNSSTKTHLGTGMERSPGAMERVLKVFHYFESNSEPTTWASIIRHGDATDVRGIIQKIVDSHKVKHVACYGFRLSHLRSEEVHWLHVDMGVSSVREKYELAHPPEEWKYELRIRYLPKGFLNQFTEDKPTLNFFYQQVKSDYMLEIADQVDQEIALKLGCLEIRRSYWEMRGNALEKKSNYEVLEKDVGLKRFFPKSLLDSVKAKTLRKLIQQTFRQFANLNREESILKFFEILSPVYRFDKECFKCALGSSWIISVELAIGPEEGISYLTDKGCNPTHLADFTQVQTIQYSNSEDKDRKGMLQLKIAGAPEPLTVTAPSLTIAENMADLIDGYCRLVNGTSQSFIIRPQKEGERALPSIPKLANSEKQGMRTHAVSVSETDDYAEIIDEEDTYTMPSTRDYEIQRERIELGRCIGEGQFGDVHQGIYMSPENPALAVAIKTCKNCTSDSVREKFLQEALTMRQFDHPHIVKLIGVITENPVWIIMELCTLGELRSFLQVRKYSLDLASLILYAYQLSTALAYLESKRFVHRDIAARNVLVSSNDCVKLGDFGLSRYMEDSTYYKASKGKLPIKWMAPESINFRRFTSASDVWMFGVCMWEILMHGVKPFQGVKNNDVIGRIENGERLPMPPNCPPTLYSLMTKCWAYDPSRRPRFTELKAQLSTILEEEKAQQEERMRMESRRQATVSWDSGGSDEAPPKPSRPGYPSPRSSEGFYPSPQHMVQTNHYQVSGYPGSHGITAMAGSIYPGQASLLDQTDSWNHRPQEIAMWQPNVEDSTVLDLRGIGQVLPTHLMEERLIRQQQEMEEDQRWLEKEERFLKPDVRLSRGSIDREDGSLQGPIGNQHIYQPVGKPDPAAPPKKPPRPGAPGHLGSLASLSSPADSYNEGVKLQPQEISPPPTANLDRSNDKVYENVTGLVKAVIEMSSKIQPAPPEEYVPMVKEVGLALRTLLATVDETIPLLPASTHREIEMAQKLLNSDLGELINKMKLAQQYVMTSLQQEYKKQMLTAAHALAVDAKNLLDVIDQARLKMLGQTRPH
Sequence of Ephrin type-B receptor 2 (P29323 whole entry): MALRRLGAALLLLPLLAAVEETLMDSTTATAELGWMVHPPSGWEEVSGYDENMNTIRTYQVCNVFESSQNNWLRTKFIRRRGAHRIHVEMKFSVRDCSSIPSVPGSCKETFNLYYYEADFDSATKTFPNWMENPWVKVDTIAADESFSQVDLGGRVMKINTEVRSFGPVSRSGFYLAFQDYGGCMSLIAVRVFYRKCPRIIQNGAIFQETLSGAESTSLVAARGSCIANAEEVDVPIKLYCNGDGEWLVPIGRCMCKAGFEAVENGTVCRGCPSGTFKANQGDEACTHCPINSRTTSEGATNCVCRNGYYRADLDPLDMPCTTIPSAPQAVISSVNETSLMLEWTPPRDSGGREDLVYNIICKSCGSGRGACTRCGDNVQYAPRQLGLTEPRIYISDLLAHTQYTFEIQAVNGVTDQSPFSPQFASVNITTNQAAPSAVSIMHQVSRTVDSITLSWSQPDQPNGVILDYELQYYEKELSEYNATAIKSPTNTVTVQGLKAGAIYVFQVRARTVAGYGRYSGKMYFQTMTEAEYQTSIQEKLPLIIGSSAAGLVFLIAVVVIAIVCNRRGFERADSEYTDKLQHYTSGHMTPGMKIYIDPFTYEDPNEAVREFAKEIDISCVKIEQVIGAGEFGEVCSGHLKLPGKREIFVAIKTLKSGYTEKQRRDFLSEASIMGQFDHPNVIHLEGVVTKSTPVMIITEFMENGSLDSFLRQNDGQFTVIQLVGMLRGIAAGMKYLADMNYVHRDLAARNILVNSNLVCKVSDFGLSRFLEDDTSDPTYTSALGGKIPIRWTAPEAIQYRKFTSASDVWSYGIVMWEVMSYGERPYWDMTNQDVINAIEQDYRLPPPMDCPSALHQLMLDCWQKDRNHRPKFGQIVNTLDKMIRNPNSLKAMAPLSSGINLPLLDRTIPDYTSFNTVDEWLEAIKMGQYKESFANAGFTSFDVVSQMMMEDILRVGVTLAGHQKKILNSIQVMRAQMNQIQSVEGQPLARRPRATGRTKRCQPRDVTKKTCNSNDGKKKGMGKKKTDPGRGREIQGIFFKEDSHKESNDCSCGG
Sequence of Platelet-derived growth factor receptor beta (P09619 whole entry): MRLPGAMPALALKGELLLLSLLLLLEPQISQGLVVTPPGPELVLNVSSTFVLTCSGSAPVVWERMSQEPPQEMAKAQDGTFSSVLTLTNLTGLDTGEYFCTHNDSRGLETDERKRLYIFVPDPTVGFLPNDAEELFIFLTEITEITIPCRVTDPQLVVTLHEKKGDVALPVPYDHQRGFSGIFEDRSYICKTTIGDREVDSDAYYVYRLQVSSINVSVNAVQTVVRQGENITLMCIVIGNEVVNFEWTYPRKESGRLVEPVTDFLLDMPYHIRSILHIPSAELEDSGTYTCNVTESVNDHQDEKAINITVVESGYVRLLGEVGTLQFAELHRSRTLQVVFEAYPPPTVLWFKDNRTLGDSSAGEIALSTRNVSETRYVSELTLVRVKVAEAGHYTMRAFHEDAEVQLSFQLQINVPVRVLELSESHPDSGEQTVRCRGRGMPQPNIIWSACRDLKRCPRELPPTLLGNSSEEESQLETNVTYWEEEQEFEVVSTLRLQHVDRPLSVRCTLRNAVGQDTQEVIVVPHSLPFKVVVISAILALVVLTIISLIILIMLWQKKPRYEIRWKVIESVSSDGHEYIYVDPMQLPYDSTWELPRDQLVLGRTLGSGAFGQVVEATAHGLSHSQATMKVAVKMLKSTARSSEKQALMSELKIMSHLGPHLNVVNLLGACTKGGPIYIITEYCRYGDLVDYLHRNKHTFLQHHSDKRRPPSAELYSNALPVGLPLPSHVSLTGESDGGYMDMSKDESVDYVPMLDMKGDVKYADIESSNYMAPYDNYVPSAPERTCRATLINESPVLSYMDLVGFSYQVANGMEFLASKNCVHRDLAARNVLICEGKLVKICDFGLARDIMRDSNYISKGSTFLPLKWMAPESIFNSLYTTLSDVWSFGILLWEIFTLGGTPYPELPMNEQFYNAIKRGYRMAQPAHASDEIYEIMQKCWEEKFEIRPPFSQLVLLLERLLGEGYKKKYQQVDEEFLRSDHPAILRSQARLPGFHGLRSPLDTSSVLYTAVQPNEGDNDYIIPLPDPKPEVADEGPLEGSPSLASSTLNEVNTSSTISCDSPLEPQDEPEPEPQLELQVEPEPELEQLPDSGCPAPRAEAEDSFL

As usually defined, the inhibition is the share of the control response that was lost under treatment. The IC50 is the concentration that inhibits the measured activity by half. A word on the CL/F: it is clearance divided by bioavailability, as obtained after extravascular dosing. By Vd/F is commonly meant the volume of distribution divided by bioavailability. Usually Cmax stands for the highest concentration seen after dosing. With `COc1cc2nccc(Oc3ccc(NC(=O)Nc4cc(C)on4)c(Cl)c3)c2cc1OC` [TIVOZANIB], the inhibition result in data set [1] and in data set [2] was “inactive” each time. Moreover, the IC50 on Ephrin type-B receptor 2 is 24 nM; in the data set on HUVEC [4] it was above 300 nM; in data set [5], above 1000 nM; in data set [6] it was 0.13 nM; at Focal adhesion kinase 1 it was above 1000 nM; in [8] it was 49 nM. The inhibition in vivo at 0.2 mg/kg in the data set with LoVo was determined as 60.3%; in the data set on BXPC-3, 60.7%; in the data set on NCI-H460 it was 68.8%; in the data set with PC-3 it was 73.6%; in the data set with SK-HEP1, 59.4%; in the data set with ZR-75-1, 77.2%. Besides, the tumor regression % at 0.2 mg/kg in the data set on A549 worked out at 2%. Besides, the CL/F in data set [3] is 2.07 mL/min/kg. Also, the Activity in the data set with MDA-MB-231 came to 0.89. In addition, the result in the data set with Calu-6 was Active. In addition, in data set [7], the Vd/F worked out at 1.29 L/kg. Besides, the peak level in data set [9] (Cmax) was 484 ng/mL. For the same molecule, the inhibition entry in the data set with HUVEC [10] is “Active”. The inhibition at 0.001 µM with HUVEC [11] was around 40%. In addition, in the data set with CAKI-1, the inhibition in vivo at 1 mg/kg is above 100%.

(Values after ChEMBL document CHEMBL5661970 (Cancer Res, 2006).)
